Diaphorase inh: inhibits diaphorase or chemically oxidizes, flagging diaphorase assay artifacts | inhibition, % at 20 µM | hit rate 0.69% among 190,000 | diaphorase resazurin-to-resorufin fluorescence, NADH, 16 min; bacterial (C. kluyveri) enzyme, not human;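 active = primary screen inhibition at 20 µM above a set limit, cut at about 50% in these data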;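 also: plate controls were DMSO with full reaction for no effect and wells lacking NADH for full effect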
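Assay system – diaphorase enzyme from Clostridium kluyveri · Amount – diaphorase 0.14 U/mL (working solution) · Times – reaction incubation of 16 min at room temperature · Controls – No-NADH positive control and DMSO neutral control · Signal – resorufin fluorescence 544/590 nm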
PfG6PD inh: PfG6PD (Plasmodium falciparum) enzyme inhibition; hit rate 0.78% among 350,000; inhibition, % at 20 µM; PfGluPho enzyme, NADPH resazurin-diaphorase fluorescence; AID 504690;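 active = inhibition reaching at least a set limit at 20 µM in the primary screen, cut at about 59% in these data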;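 also: 0% = DMSO wells with substrate and 100% = DMSO wells lacking glucose-6-phosphate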
HKDC1 inh: inhibitors of human hexokinase HKDC1. recombinant HKDC1, G6PDH/diaphorase resazurin coupled fluorescence. inhibition, % at 20 µM. hit rate 0.16% among 340,000. Q2TB90;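 active = inhibition above about 35% when tested at 20 µM, limit read from the data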;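 also: plate controls were DMSO wells with enzyme for no effect and DMSO wells lacking enzyme for full effect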
Target sequence (Q2TB90 whole entry, looked up): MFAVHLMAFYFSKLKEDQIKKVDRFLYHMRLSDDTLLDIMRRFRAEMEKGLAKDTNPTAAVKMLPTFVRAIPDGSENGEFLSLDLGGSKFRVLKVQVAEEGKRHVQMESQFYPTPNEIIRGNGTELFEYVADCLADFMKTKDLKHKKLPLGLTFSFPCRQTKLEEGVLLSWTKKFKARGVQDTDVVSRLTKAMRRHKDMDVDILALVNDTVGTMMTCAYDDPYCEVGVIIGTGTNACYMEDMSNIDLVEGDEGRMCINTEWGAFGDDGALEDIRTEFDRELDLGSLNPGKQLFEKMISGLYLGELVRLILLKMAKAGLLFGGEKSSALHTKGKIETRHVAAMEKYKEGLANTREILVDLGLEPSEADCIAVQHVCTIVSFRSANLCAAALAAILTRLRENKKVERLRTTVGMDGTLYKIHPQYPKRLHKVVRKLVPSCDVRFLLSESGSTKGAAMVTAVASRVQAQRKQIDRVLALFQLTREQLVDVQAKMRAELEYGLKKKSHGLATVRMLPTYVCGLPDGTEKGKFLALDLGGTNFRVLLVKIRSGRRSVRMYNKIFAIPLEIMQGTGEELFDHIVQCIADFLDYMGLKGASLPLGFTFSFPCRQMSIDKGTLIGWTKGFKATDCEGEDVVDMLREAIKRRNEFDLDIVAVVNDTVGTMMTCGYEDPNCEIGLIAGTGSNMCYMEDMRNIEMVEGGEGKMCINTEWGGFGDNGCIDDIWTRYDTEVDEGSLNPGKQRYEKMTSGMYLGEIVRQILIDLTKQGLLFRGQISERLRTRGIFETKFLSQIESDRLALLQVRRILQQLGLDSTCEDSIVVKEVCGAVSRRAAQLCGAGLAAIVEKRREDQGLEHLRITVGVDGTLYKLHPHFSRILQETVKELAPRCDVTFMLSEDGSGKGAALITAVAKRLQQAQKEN
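Material: recombinant HKDC1 hexokinase; Amount: HKDC1 at 5 µg/mL; Medium: Tris pH 8.0 buffer with MgCl2, Tween-20, BSA, BME; Schedule: 90 min reaction incubation at room temperature, dark; Technique: coupled resazurin fluorescence, excitation 525 nm, emission 613 nm.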
G6PDH CS: L. mesenteroides G6PDH inhibition counter-screen | AID 1020 | hit rate 0.12% among 200,000 | Purified L. mesenteroides G6PDH, diaphorase/resazurin coupled fluorescence, 45 min | inhibition, % at 5 µM; in the data active = inhibition above about 50%
Diaphorase act: activates diaphorase or chemically reduces, flagging diaphorase assay artifacts | Diaphorase/resazurin coupled assay, resorufin fluorescence, 16 min; hits give high values; 1 = vehicle wells, 0 = NADH-free wells | activation factor at 20 µM | hit rate 0.005% among 190,000 | AID 1229;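 active = diaphorase activity raised at least twofold by the compound at 20 µM; inactive = activation factor below 2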
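Material: Purified diaphorase enzyme from Clostridium kluyveri | Buffer or medium: 50 mM HEPES pH 7.4 with 4.542 mM MgCl2, 0.005% Tween 20 | Times: 16 min enzyme reaction, ambient temperature | Signal: Red resorufin fluorescence at 544/590 nm excitation/emission | Measure: Increased resorufin signal from activators or reducing compounds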
* = called active by the depositor. An excerpt weighted towards active compounds, which were near 1.3% of everything screened.

`CCC1=NN2C(=N)/C(=C\c3cccn3-c3cccc(Cl)c3)C(=O)N=C2S1` gave Diaphorase inh 59*, PfG6PD inh -9, HKDC1 inh -6, G6PDH CS 0 and Diaphorase act 0.4.
COc1ccc2nc(-n3c(O)c(C4=c5ccccc5=NC4=O)[nH]c3=S)sc2c1 was read as Diaphorase inh 52*, PfG6PD inh -13, HKDC1 inh 26, G6PDH CS -15 and Diaphorase act 0.5.
For O=C1c2cccc3c(N4CCCCC4)ccc(c23)C(=O)N1c1cccc(O)c1 the results were Diaphorase inh 60*, PfG6PD inh -1, HKDC1 inh 22, G6PDH CS 8 and Diaphorase act 0.4.
`Cc1cc2nc3ccc(=[N+](C)C)cc-3sc2cc1N` gave PfG6PD inh 102* and HKDC1 inh 47*.
Screening O=C(N/N=C/c1ccc(-c2ccccc2[N+](=O)[O-])o1)c1cccnc1 returned Diaphorase inh 59*, PfG6PD inh 29, HKDC1 inh 13, G6PDH CS -25 and Diaphorase act 0.4.
`Cc1ccc(N(C)C(=O)c2ccc(CNc3c(N4CCC(C)CC4)c(=O)c3=O)cc2)cc1` gave PfG6PD inh 3 and HKDC1 inh -6.
COc1ccc(CN2C(=O)c3ccccc3C2=O)cc1C(=O)OC(C)C(=O)NC(N)=O (centres undefined) was read as Diaphorase inh 26, PfG6PD inh -24, HKDC1 inh 7, G6PDH CS -2 and Diaphorase act 0.7.
O=C(O)c1cccc(NC(=S)N/N=C/c2ccccc2OCc2ccc(Br)cc2)c1 was read as Diaphorase inh 51*, PfG6PD inh 10, HKDC1 inh -1, G6PDH CS -2 and Diaphorase act 0.5.
`CNC(=O)c1ccc(-n2cccn2)nc1` gave Diaphorase inh -7, PfG6PD inh -2, HKDC1 inh -10, G6PDH CS -2 and Diaphorase act 1.1.
CO[C@H]1C=CO[C@@]2(C)Oc3c(C)c(O)c4c(O)c(c(C=NN5CCN(C6CCCC6)CC5)c(O)c4c3C2=O)NC(=O)C(C)=CC=C[C@H](C)[C@H](O)[C@@H](C)[C@@H](O)[C@@H](C)[C@H](OC(C)=O)[C@@H]1C was read as Diaphorase inh 84*, G6PDH CS 14 and Diaphorase act 0.2.
Screening COc1cc2nc(=S)n3[nH]c(COc4ccccc4C)nc3c2cc1OC returned Diaphorase inh 91*, PfG6PD inh 26, HKDC1 inh -16, G6PDH CS 5 and Diaphorase act 0.1.
For CCn1c(C)c(C(C)=O)c(NCc2ccccc2)nc1=S the results were Diaphorase inh 52*, PfG6PD inh -8, HKDC1 inh -2, G6PDH CS 8 and Diaphorase act 0.5.
Screening O=C(Nc1nc2c(s1)CCCC2)c1ccc(N2C(=O)CCC2=O)cc1 returned PfG6PD inh 6 and HKDC1 inh 5.
For COc1ccc(/C=C2/CCC(CN3CCOCC3)C2=O)cc1 (centres undefined) the results were PfG6PD inh 76* and HKDC1 inh 15.
CC1=[N+](C)c2c(ccc3cccnc23)C1(C)C was read as Diaphorase inh 65*, PfG6PD inh 44, HKDC1 inh 10, G6PDH CS 19 and Diaphorase act 0.3.
For COc1ccc(OC)c(/C=N/NC(=O)c2cccc3ccccc23)c1 the results were PfG6PD inh -3 and HKDC1 inh -2.
Screening Cc1nc(N2CCCCC2)c2sc(=S)n(C)c2n1 returned Diaphorase inh 21, PfG6PD inh 1, HKDC1 inh -4, G6PDH CS -31 and Diaphorase act 0.8.
For CCC(=O)N(CC)C1=C(O)c2ccccc2C(=O)C1=O the results were Diaphorase inh 37, PfG6PD inh 46, HKDC1 inh 25, G6PDH CS 52* and Diaphorase act 0.6.
Screening COC(=O)C1CCN(C(=O)Cc2ccccc2OC)CC1 returned Diaphorase inh -9, PfG6PD inh 5, HKDC1 inh -10, G6PDH CS 2 and Diaphorase act 1.1.
Screening COc1ccc(N2CC(C(=O)N/N=C/c3cc([N+](=O)[O-])ccc3O)CC2=O)cc1 (centres undefined) returned Diaphorase inh 55*, PfG6PD inh -43, HKDC1 inh -7, G6PDH CS -6 and Diaphorase act 0.5.
CCCCC[n+]1cccc2c3ccccc3ccc21 was read as Diaphorase inh -4, PfG6PD inh 10, HKDC1 inh -2, G6PDH CS 4 and Diaphorase act 1.
For O=c1oc2ccccc2cc1-c1ccccc1 the results were Diaphorase inh 10, PfG6PD inh -10, HKDC1 inh -11, G6PDH CS 6 and Diaphorase act 0.9.
CCCCC[n+]1ccn(C2=C([O-])c3ccccc3C(=O)/C2=N\S(=O)(=O)c2ccc(Br)cc2)c1 was read as PfG6PD inh 24 and HKDC1 inh 14.
Screening CNc1ccc(Br)cc(C(=O)/C=C/c2cccc(OC)c2OC)c1=O returned Diaphorase inh 59*, PfG6PD inh 34, HKDC1 inh 27, G6PDH CS 25 and Diaphorase act 0.4.
O=C(O)/C(=C\c1ccc(C(F)(F)F)cc1)c1ccc(S(=O)(=O)N2CCCC2)s1 was read as PfG6PD inh -27 and HKDC1 inh 7.
`Nc1nonc1-c1nc2ccccc2n1CC(=O)N/N=C/c1ccc(-c2cccc(C(=O)O)c2)o1` gave Diaphorase inh 52*, PfG6PD inh -13, HKDC1 inh 6, G6PDH CS -6 and Diaphorase act 0.5.
Screening Cc1cccn2c(=O)c3cc(C(N)=S)c(=N)n(CCCOC(C)C)c3nc12 returned Diaphorase inh 35, PfG6PD inh 24, HKDC1 inh -5, G6PDH CS 7 and Diaphorase act 0.6.
Screening C=CCn1c(SCC(=O)N2N=C(c3ccco3)CC2c2ccco2)nnc1-c1ccncc1 (centres undefined) returned Diaphorase inh 74*, PfG6PD inh -3, HKDC1 inh -8, G6PDH CS 6 and Diaphorase act 0.3.
For COc1ccc(C(=O)N/N=C/c2cc3ccccc3[nH]c2=S)cc1 the results were Diaphorase inh 55*, PfG6PD inh 37, HKDC1 inh 1, G6PDH CS 2 and Diaphorase act 0.5.
`COc1ccc2c(c1)C(=O)N(c1ccccc1)C(=O)C2` gave Diaphorase inh -15, PfG6PD inh -13, HKDC1 inh -2, G6PDH CS 13 and Diaphorase act 1.1.
O=C(CCN1CCOCC1)N1CCc2c([nH]c3ccccc23)C1c1cccc(Cl)c1 (centres undefined) was read as Diaphorase inh 17, PfG6PD inh 2, HKDC1 inh 0, G6PDH CS 17 and Diaphorase act 0.8.
For COc1ccc(CN2c3c(Br)cccc3C(=O)CS2(=O)=O)cc1 the results were PfG6PD inh -22 and HKDC1 inh 1.
Screening COc1cc(O)c2c(c1)OC(c1ccc(O)cc1)CC2=O (centres undefined) returned Diaphorase inh 57*, PfG6PD inh 7, HKDC1 inh 2, G6PDH CS 5 and Diaphorase act 0.4.
S=C(Nc1ccc2nsnc2c1)N1CCCCC1 was read as Diaphorase inh 66*, PfG6PD inh -19, HKDC1 inh 2, G6PDH CS 50 and Diaphorase act 0.3.
`Cc1cc(/C=C2\C(=N)N3N=C(c4ccco4)SC3=NC2=O)c(C)n1Cc1ccccc1` gave PfG6PD inh -22 and HKDC1 inh 15.

Screening results deposited in PubChem by Sanford-Burnham Center for Chemical Genomics.
